Results taken from ChEMBL document CHEMBL1157537 (J Med Chem, 2008).
Calls of active or inactive are those of the source. The calls are words filed in the database; no cut-off is given here.

Key:
[1] = target: T1, Androgen receptor (Homo sapiens) (UniProt P10275); assay: Agonist activity at human androgen receptor relative to dihydrotestosterone; assay type: functional
T1 sequence (whole entry): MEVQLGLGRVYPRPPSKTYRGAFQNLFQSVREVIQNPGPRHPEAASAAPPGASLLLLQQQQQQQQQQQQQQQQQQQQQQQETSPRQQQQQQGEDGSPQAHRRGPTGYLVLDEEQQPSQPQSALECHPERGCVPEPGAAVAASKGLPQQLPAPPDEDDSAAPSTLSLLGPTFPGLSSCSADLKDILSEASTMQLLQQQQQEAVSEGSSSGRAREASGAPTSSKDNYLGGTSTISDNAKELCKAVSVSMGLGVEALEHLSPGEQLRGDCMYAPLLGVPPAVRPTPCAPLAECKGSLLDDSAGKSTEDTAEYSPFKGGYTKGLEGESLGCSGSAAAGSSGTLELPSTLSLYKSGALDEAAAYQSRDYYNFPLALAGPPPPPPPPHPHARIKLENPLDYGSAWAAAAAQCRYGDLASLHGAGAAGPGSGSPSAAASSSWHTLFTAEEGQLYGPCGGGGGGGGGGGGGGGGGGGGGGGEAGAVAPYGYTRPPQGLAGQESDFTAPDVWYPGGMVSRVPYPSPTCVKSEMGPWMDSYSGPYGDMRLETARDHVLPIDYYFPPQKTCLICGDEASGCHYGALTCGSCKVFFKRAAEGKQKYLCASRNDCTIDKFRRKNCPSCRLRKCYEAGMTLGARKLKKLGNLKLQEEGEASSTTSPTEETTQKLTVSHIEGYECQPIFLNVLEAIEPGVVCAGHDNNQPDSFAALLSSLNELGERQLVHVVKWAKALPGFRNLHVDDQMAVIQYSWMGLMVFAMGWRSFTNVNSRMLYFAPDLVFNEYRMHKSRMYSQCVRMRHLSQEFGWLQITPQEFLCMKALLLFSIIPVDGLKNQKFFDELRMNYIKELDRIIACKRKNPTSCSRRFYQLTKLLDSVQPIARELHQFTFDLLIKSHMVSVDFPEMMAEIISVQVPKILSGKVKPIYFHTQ

Cynomolgus monkey = assay: Inhibition of ovulation in cynomolgus monkey assessed as reduction of progesterone level after 3 weeks; assay type: functional, organism-based; conditions: Macaca fascicularis
[2] = target: T2, Glucocorticoid receptor (Homo sapiens) (UniProt P04150); assay: Antagonist activity at human glucocorticoid receptor relative to Dexamethasone; assay type: functional
T2 sequence (whole entry): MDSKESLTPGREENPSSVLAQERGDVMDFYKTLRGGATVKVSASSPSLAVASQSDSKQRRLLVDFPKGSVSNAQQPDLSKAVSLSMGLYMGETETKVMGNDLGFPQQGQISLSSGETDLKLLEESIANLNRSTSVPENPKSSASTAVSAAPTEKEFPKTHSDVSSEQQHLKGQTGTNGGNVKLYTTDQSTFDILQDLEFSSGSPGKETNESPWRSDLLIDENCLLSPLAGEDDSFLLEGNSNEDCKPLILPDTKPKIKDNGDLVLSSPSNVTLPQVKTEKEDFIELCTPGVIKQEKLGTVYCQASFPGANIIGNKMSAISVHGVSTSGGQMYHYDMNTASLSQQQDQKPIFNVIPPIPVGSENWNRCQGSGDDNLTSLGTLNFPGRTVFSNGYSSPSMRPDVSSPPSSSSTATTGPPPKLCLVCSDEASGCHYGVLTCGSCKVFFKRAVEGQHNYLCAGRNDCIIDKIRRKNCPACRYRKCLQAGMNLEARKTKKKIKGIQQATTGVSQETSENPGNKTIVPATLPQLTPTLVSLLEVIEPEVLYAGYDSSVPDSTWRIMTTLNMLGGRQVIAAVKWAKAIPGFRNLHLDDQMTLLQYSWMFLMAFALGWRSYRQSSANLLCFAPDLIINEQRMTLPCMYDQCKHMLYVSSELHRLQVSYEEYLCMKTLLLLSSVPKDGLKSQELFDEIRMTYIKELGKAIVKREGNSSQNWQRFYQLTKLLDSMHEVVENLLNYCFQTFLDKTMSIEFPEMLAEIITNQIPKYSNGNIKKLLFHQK

[3] = target: T3, Progesterone receptor (Homo sapiens) (UniProt P06401); assay: Agonist activity at human progesterone receptor in human T47D cells assessed as alkaline phosphatase activity relative to progesterone; assay type: functional, cell-based
T3 sequence (whole entry): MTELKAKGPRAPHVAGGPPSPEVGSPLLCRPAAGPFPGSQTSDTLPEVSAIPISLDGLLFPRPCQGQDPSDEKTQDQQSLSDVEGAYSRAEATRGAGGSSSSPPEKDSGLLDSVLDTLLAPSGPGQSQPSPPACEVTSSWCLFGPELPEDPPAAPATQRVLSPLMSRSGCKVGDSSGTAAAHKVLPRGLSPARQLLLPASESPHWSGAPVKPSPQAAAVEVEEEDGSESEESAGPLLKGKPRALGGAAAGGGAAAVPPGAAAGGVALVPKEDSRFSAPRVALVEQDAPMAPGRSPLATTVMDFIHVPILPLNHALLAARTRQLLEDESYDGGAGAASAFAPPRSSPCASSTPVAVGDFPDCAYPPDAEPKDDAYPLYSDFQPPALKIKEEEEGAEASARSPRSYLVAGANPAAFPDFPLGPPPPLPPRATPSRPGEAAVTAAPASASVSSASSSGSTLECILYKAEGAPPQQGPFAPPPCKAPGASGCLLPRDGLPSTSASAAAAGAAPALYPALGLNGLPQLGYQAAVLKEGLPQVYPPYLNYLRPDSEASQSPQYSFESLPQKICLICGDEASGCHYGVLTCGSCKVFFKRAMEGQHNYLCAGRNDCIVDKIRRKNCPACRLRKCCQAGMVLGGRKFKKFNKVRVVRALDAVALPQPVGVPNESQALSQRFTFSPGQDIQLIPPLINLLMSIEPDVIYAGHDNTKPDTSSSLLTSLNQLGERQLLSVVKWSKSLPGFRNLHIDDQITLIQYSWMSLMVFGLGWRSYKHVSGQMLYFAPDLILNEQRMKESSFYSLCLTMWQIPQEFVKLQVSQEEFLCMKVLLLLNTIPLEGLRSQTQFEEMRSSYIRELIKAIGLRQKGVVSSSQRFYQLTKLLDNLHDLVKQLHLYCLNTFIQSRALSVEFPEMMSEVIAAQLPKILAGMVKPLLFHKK

Rattus norvegicus = assay: Inhibition of ovulation in rat assessed as reduction in number of ova at 0.25 to 2.0 mg/kg, po for 5 days; assay type: functional, organism-based
Summary of the method: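 Female rats (n = 6 per group) received vehicle or progestin for 5 days at 0.25, 1.0 or 2.0 mg/kg. The number of ova per rat and the number of rats ovulating were then determined.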

Efficacy [1]: 177% | Efficacy [2]: 92% | Efficacy [3]: 55%
Structure (SMILES): CC1=C[C@@H]([C@@H]2Oc3c(F)cc(F)cc3-c3ccc4c(c32)C(C)=CC(C)(C)N4)CCC1 (stereo in doubt; (-)-5c)
Activity (Cynomolgus monkey): Active | Activity (Rattus norvegicus): Active
